Data published in ChEMBL document CHEMBL1156184, “Synthesis and biological evaluation of 4-(hydroxyimino)arylmethyl diarylpyrimidine analogues as potential non-nucleoside reverse transcriptase inhibitors against HIV” (Bioorg Med Chem, 2010).

Tests used:
[1] = Selectivity index, ratio of CC50 for human MT4 cells to EC50 for HIV2 ROD; type: toxicity, cell-based; conditions: read-out: Ratio CC50/EC50
How it was run: (§1)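 Selectivity index is CC₅₀ in uninfected MT-4 cells divided by EC₅₀ against the given strain (IIIB or ROD). Both values come from parallel 4-day MTT assays, with cells infected at a multiplicity of infection of 0.02.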

[2] = Selectivity index, ratio of CC50 for human MT4 cells to EC50 for HIV1 3B; type: toxicity, cell-based; conditions: read-out: Ratio CC50/EC50; how it was run: as §1
[3] = test system: Human immunodeficiency virus 1; assay: Antiviral activity against HIV1 expressing reverse transcriptase K103N/Y181C double mutant infected in human MT4 cells assessed as protection against virus-induced cytopathogenicity after 4 days by MTT assay; type: functional, organism-based; conditions: Human immunodeficiency virus 1, MT4, 96 h
How it was run: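 RES056 strain (carries K103N and Y181C), titrated in MT-4 cells as CCID50. MT-4 cells at 1 × 10⁵ cells/mL infected at MOI 0.02 and incubated 4 days at 37 °C with compound. Viable cells counted by MTT. EC50 is the concentration protecting cells by 50% against viral cytopathogenicity. Values are means of at least two separate experiments.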

[4] = Cytotoxicity against human MT4 cells after 4 days by MTT assay; type: cell-based
How it was run: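 Uninfected MT-4 cells were run in parallel with the antiviral assay: 4 days at 37 °C with compound, then viability read by MTT. CC₅₀ is the concentration that reduces viability of uninfected cells by 50%. Values are means of at least two separate experiments.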

[5] = test system: Human immunodeficiency virus 2; assay: Antiviral activity against HIV2 ROD infected in human MT4 cells assessed as protection from virus-induced cytopathogenicity after 4 days by MTT assay; type: functional, organism-based; conditions: Human immunodeficiency virus 2, ISOLATE ROD, MT4, 96 h
How it was run: (§2)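 MT-4 cells at 1 × 10⁵ cells/mL infected with HIV (IIIB or ROD) at a multiplicity of infection of 0.02, using virus stocks titrated in MT-4 cells as CCID₅₀. Compound present during a 4-day incubation at 37 °C. Viable cells counted by MTT. EC₅₀ is the concentration protecting cells against viral cytopathogenicity by 50%. Values are means of at least two separate experiments.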

[6] = test system: Human immunodeficiency virus 1; assay: Antiviral activity against HIV1 3B infected in human MT4 cells assessed as protection from virus-induced cytopathogenicity after 4 days by MTT assay; type: functional, organism-based; conditions: Human immunodeficiency virus 1, 3B, MT4, 96 h; how it was run: as §2
[7] = test system: Human immunodeficiency virus 1; assay: Ratio of delavirdine EC50 to compound EC50 for HIV1 3B infected in human MT4 cells; type: functional
[8] = test system: Human immunodeficiency virus 1; assay: Ratio of nevirapine EC50 to compound EC50 for HIV1 3B infected in human MT4 cells; type: functional

Row | SMILES | selectivity ratio [1] | selectivity ratio [2] | EC50 [3] | CC50 at 96 h [4] | EC50 [5] | EC50 [6] | Ratio EC50 [7] | Ratio EC50 [8]
1 | COc1ccc(/C(=N/O)c2ccnc(Nc3ccc(C#N)cc3)n2)cc1 | ≤ 11 | 3790 | 10.3 µM | 50.2 µM | ≥ 4.72 µM | 0.013 µM |  | 
2 | N#Cc1ccc(Nc2nccc(/C(=N\O)c3ccc(Cl)cc3)n2)cc1 | ≤ 2 | 209 | ≥ 7.62 µM | 17.2 µM | ≥ 7.33 µM | 0.083 µM |  | 
3 | COc1cccc(/C(=N/O)c2ccnc(Nc3ccc(C#N)cc3)n2)c1 | 3.67 | 1220 | 8.72 µM | 30.5 µM | 8.31 µM | 0.025 µM | 29 | 8
4 | Cc1ccc(/C(=N/O)c2ccnc(Nc3ccc(C#N)cc3)n2)cc1 | ≤ 2 | 2390 | ≥ 5.1 µM | 13.3 µM | ≥ 6.54 µM | 0.006 µM |  | 
5 | N#Cc1ccc(Nc2nccc(/C(=N\O)c3ccc(F)cc3)n2)cc1 | > 19 | > 456 | 13.8 µM | > 377 µM | 19.9 µM | 0.827 µM |  | 
6 | N#Cc1ccc(Nc2nccc(/C(=N\O)c3ccccc3Cl)n2)cc1 | < 1 | 997 | > 12.6 µM | 12.6 µM | > 12.6 µM | 0.013 µM |  | 
7 | N#Cc1ccc(Nc2nccc(/C(=N\O)c3cccc(Br)c3)n2)cc1 | < 1 | 65 | > 23.5 µM | 23.5 µM | > 23.5 µM | 0.362 µM |  | 
8 | N#Cc1ccc(Nc2nccc(/C(=N\O)c3ccccc3Br)n2)cc1 | < 1 | 2500 | > 13.2 µM | 13.2 µM | > 13.2 µM | 0.005 µM |  | 
9 | Cc1cccc(/C(=N/O)c2ccnc(Nc3ccc(C#N)cc3)n2)c1 | < 1 | 626 | 4.52 µM | 20 µM | ≥ 11.6 µM | 0.032 µM |  | 
10 | N#Cc1ccc(Nc2nccc(/C(=N\O)c3cccc4ccccc34)n2)cc1 | < 1 | 844 | > 33.1 µM | 33.1 µM | > 33.1 µM | 0.039 µM |  | 
11 | Cc1ccccc1/C(=N/O)c1ccnc(Nc2ccc(C#N)cc2)n1 | < 1 | 619 | ≥ 1.59 µM | 29.9 µM | > 29.9 µM | 0.048 µM |  | 
12 | Cc1cc(C)cc(/C(=N/O)c2ccnc(Nc3ccc(C#N)cc3)n2)c1 | ≤ 4 | 756 | 7.89 µM | 35.9 µM | ≥ 8.96 µM | 0.047 µM |  | 
13 | Cc1ccnc2c1NC(=O)c1cccnc1N2C1CC1 [NEVIRAPINE] |  | > 75 | > 15 µM | > 15 µM |  | 0.2 µM |  | 
14 | CC(C)Nc1cccnc1N1CCN(C(=O)c2cc3cc(NS(C)(=O)=O)ccc3[nH]2)CC1 [DELAVIRDINE] |  | > 62 | > 43.8 µM | > 43.8 µM |  | 0.72 µM |  | 
15 | N#Cc1ccc(Nc2nccc(/C(=N\O)c3cccc(Cl)c3)n2)cc1 | ≤ 4 | 102 | > 14.9 µM | 30.4 µM | ≥ 7.3 µM | 0.298 µM |  | 
16 | O=C1Nc2ccc(Cl)cc2[C@@](C#CC2CC2)(C(F)(F)F)O1 [EFAVIRENZ] |  |  | 0.18 µM | > 6.34 µM |  |  |  | 
17 | N#Cc1ccc(Nc2nccc(/C(=N\O)c3ccccc3F)n2)cc1 | < 1 | 106 | > 5.67 µM | 5.67 µM | > 5.67 µM | 0.053 µM |  | 
18 | CC(C)(C)c1ccc(/C(=N/O)c2ccnc(Nc3ccc(C#N)cc3)n2)cc1 | < 1 | 234 | 7.2 µM | 33.7 µM | ≥ 33.7 µM | 0.144 µM |  | 
19 | N#Cc1ccc(Nc2nccc(/C(=N\O)c3ccccc3)n2)cc1 | < 1 | 24.6 | 5.6 µM | 14 µM | ≥ 14 µM | 0.569 µM |  | 
20 | N#Cc1ccc(Nc2nccc(/C(=N\O)c3cccc(F)c3)n2)cc1 | ≤ 2 | 67.9 | ≥ 6.7 µM | 15.3 µM | ≥ 8.33 µM | 0.225 µM |  | 
21 | N#Cc1ccc(Nc2nccc(/C(=N\O)c3ccc(Br)cc3)n2)cc1 | ≤ 5 | 205 | ≥ 7.21 µM | 26 µM | ≥ 4.97 µM | 0.127 µM |  | 
22 | N#Cc1ccc(Nc2nccc(/C(=N\O)c3ccc4ccccc4c3)n2)cc1 | < 1 | 673 | > 14.3 µM | 31.6 µM | > 14.3 µM | 0.047 µM |  | 
